Assay results as given in ChEMBL document CHEMBL1148785, “Second generation tetrahydroquinoline-based protein farnesyltransferase inhibitors as antimalarials” (J Med Chem, 2007).

Experiments:
Plasmodium falciparum [1] = assay: Inhibition of Plasmodium falciparum protein farnesyltransferase at 50 nM by scintillation proximity assay
Plasmodium falciparum [2] = assay: Inhibition of Plasmodium falciparum protein farnesyltransferase at 5 nM by scintillation proximity assay
Plasmodium falciparum [3] = assay: Inhibition of Plasmodium falciparum protein farnesyltransferase at 0.5 nM by scintillation proximity assay
Plasmodium falciparum [4] = assay: Antimalarial activity against Plasmodium falciparum 3D7; format: functional; conditions: Plasmodium falciparum, 3D7; read-out: ED50 (the source's name)
Procedure, shortened: (§1)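 Asynchronous culture in type A+ erythrocytes at 0.5% parasitemia and 0.5% hematocrit, grown in RPMI-1640 with 20% heat-inactivated human A+ plasma. Compound was serially diluted from a top final 5 µM, with DMSO vehicle as 100% growth. Plates ran 48 h at 37 °C under 5% CO2/5% O2/90% N2, then [3H]-hypoxanthine (0.3 µCi) for 24 h. Filter-harvested counts were corrected for the uninfected-RBC background. ED50 by linear regression; duplicates averaged.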

Plasmodium falciparum [5] = assay: Antimalarial activity against Plasmodium falciparum K1; format: functional; conditions: Plasmodium falciparum, K1; read-out: ED50 (the source's name); procedure, shortened: as §1

Row | Compound | inhibition (Plasmodium falciparum [1]) | inhibition (Plasmodium falciparum [2]) | inhibition (Plasmodium falciparum [3]) | EC50 (Plasmodium falciparum [4]) | EC50 (Plasmodium falciparum [5])
1 | Cn1cncc1CN1CC(N(CC(=O)NC(C)(C)C)S(=O)(=O)CCN)Cc2cc(C#N)ccc21 (stereo not given) | 11% | 10% | 5% | > 5000 nM | > 5000 nM
2 | Cn1cncc1CN1CC(N(CCc2ccccc2F)S(=O)(=O)c2ccccn2)Cc2cc(C#N)ccc21 (stereo not given) | 98% | 81% | 22% | 120 nM | 600 nM
3 | CCN(C1Cc2cc(-c3ccccc3)ccc2N(Cc2cncn2C)C1)S(=O)(=O)c1cn(C)cn1 (stereo not given) | 86% | 29% | 10% | 5000 nM | > 5000 nM
4 | Cn1cncc1CN1CC(N(CC2CCN(C(=O)N3CCCC3)CC2)S(=O)(=O)c2ccccn2)Cc2cc(C#N)ccc21 (stereo not given) | 99% | 31% | 91% | 35 nM | 65 nM
5 | CC(C)NC(=O)N1CCC(CN(C2Cc3cc(C#N)ccc3N(Cc3cncn3C)C2)S(=O)(=O)c2ccccn2)CC1 (stereo not given) | 100% | 38% | 93% | 65 nM | 45 nM
6 | CCCS(=O)(=O)N(Cc1ccccc1F)C1Cc2cc(C#N)ccc2N(Cc2cncn2C)C1 (stereo not given) | 41% | 16% | 11% | 1200 nM | 3050 nM
7 | Cn1cncc1CN1CC(N(CC2CCN(C(=O)NC(C)(C)C)CC2)S(=O)(=O)c2ccccn2)Cc2cc(C#N)ccc21 (stereo not given) | 98% | 28% | 84% | 320 nM | 150 nM
8 | Cn1cnc(S(=O)(=O)N(CCc2ccccc2F)C2Cc3cc(C#N)ccc3N(Cc3cncn3C)C2)c1 (stereo not given) | 100% | 98% | 43% | 16 nM | 16 nM
9 | Cn1cncc1CN1CC(N(Cc2ccc(S(C)(=O)=O)cc2)S(=O)(=O)c2ccccc2Cl)Cc2cc(C#N)ccc21 (stereo not given) | 99% | 87% | 16% | 400 nM | 800 nM
10 | COC(=O)N1CCC(CN(C2Cc3cc(C#N)ccc3N(Cc3cncn3C)C2)S(=O)(=O)c2cnn(C)c2)CC1 (stereo not given) | 100% | 98% | 39% | 42 nM | 45 nM
11 | COC(=O)N1CCC(CN(C2Cc3cc(C#N)ccc3N(Cc3cncn3C)C2)S(C)(=O)=O)CC1 (stereo not given) | 66% | 5% | 0% | 2700 nM | > 5000 nM
12 | COC(=O)c1ccnc(CN(C2Cc3cc(C#N)ccc3N(Cc3cncn3C)C2)S(=O)(=O)c2cn(C)cn2)c1 (stereo not given) | 100% | 98% | 46% | 620 nM | 163 nM
13 | COC(=O)N1CCC(CN(C2Cc3cc(C#N)ccc3N(Cc3cncn3C)C2)S(=O)(=O)c2sccc2C)CC1 (stereo not given) | 95% | 66% | 18% | 55 nM | 75 nM
14 | COC(=O)N1CCC(CN(C2Cc3cc(C#N)ccc3N(C(C)c3cnc[nH]3)C2)S(=O)(=O)c2ccccn2)CC1 (stereo not given) | 96% | 79% | 12% | 650 nM | 650 nM
15 | Cn1cncc1CN1CC(N(Cc2ccc(F)cc2)S(=O)(=O)c2ccccn2)Cc2cc(C#N)ccc21 (stereo not given) | 91% | 50% | 11% | 430 nM | 2500 nM
16 | Cn1cnc(S(=O)(=O)N(Cc2ccc(S(C)(=O)=O)cc2)C2Cc3cc(C#N)ccc3N(Cc3cncn3C)C2)c1 (stereo not given) | 100% | 99% | 82% | 6 nM | 10 nM
17 | Cn1cncc1CN1CC(N(CCN)S(=O)(=O)c2ccccn2)Cc2cc(C#N)ccc21 (stereo not given) | 65% | 11% | 6% | 2700 nM | > 5000 nM
18 | Cc1noc(C)c1CN(C1Cc2cc(C#N)ccc2N(Cc2cncn2C)C1)S(=O)(=O)c1cn(C)cn1 (stereo not given) | 100% | 98% | 46% | 25 nM | < 20 nM
19 | Cn1cnc(S(=O)(=O)N2CCC(CN(C3Cc4cc(C#N)ccc4N(Cc4cncn4C)C3)S(=O)(=O)c3ccccn3)CC2)c1 (stereo not given) | 92% | 20% | 60% | 700 nM | 650 nM
20 | Cn1cncc1CN1CC(N(Cc2ccc(S(C)(=O)=O)cc2)S(=O)(=O)c2ccc3c(c2)OCCCO3)Cc2cc(C#N)ccc21 (stereo not given) | 97% | 78% | 10% | 2100 nM | 3500 nM
21 | Cn1cnc(S(=O)(=O)N(Cc2cc3nsnc3cc2Cl)C2Cc3cc(C#N)ccc3N(Cc3cncn3C)C2)c1 (stereo not given) | 90% | 58% | 0% | 3000 nM | 3750 nM

Row | Compound | inhibition (Plasmodium falciparum [1]) | inhibition (Plasmodium falciparum [2]) | inhibition (Plasmodium falciparum [3]) | EC50 (Plasmodium falciparum [4]) | EC50 (Plasmodium falciparum [5])
22 | CC(C)NC(=O)c1ccc2c(c1)CC(N(CC(=O)NC(C)(C)C)S(=O)(=O)c1cn(C)cn1)CN2Cc1cncn1C (stereo not given) | 46% | 7% | 14% | 4000 nM | 2600 nM
23 | Cc1c(S(=O)(=O)N(CC2CCN(C(=O)OC(C)(C)C)CC2)C2Cc3cc(C#N)ccc3N(Cc3cncn3C)C2)ncn1C (stereo not given) | 98% | 87% | 18% | 140 nM | 75 nM
24 | Cn1cncc1CN1CC(N(Cc2cccc3nsnc23)S(=O)(=O)c2ccccn2)Cc2cc(C#N)ccc21 (stereo not given) | 85% | 31% | 12% | 175 nM | 98 nM
25 | Cn1cnc(S(=O)(=O)N(CCOc2cccc3c2OCCO3)C2Cc3cc(C#N)ccc3N(Cc3cncn3C)C2)c1 (stereo not given) | 99% | 91% | 12% | 355 nM | 350 nM
26 | COC(=O)c1cccc(CN(C2Cc3cc(C#N)ccc3N(Cc3cncn3C)C2)S(=O)(=O)c2ccccn2)n1 (stereo not given) | 96% | 94% | 66% | 600 nM | 900 nM
27 | C=C(C)C(=O)N1CCC(CN(C2Cc3cc(C#N)ccc3N(Cc3cncn3C)C2)S(=O)(=O)c2ccccn2)CC1 (stereo not given) | 100% | 31% | 92% | 50 nM | 60 nM
28 | Cn1cnc(S(=O)(=O)N(Cc2ccccn2)C2Cc3cc(C#N)ccc3N(Cc3cncn3C)C2)c1 (stereo not given) | 98% | 96% | 25% | 10 nM | 36 nM
29 | CC(=O)N(Cc1ccccc1F)C1Cc2cc(C#N)ccc2N(Cc2cncn2C)C1 (stereo not given) | 43% | 1% | 0% | 650 nM | 730 nM
30 | Cn1cncc1CN1CC(N(CCCCNC(=O)OC(C)(C)C)S(=O)(=O)c2ccccn2)Cc2cc(C#N)ccc21 (stereo not given) | 97% | 80% | 24% | 250 nM | 375 nM
31 | Cn1cnc(S(=O)(=O)N(Cc2ccc(C#N)cc2)C2Cc3cc(C#N)ccc3N(Cc3cncn3C)C2)c1 (stereo not given) | 96% | 90% | 54% | 70 nM | 55 nM
32 | COC(=O)N1CCC(CN(C2Cc3cc(C#N)ccc3N(Cc3cncn3C)C2)S(=O)(=O)c2ccccc2Cl)CC1 (stereo not given) | 97% | 80% | 24% | 55 nM | 70 nM
33 | Cn1cnc(S(=O)(=O)N(CCNC(=O)OC(C)(C)C)C2Cc3cc(C#N)ccc3N(Cc3cncn3C)C2)c1 (stereo not given) | 99% | 90% | 28% | 460 nM | 75 nM
34 | Cn1cnc(S(=O)(=O)N(CC(=O)NC(C)(C)C)C2Cc3cc(C(=O)O)ccc3N(Cc3cncn3C)C2)c1 (stereo not given) | 80% | 29% | 0% | 3500 nM | 1420 nM
35 | COC(=O)N1CCC(CN(C2Cc3cc(C#N)ccc3N(Cc3cncn3C)C2)S(=O)(=O)c2cn(C)cn2)CC1 (stereo not given) | 97% | 95% | 54% | 9 nM | 4.5 nM
36 | Cn1cncc1CN1CC(N(CCOc2cccc3c2OCCO3)S(=O)(=O)c2ccccn2)Cc2cc(C#N)ccc21 (stereo not given) | 88% | 41% | 10% | 810 nM | 1450 nM
37 | Cn1cnc(S(=O)(=O)N(CC(=O)O)C2Cc3cc(C#N)ccc3N(Cc3cncn3C)C2)c1 (stereo not given) | 97% | 81% | 19% | 125 nM | 400 nM
38 | Cc1oncc1CN(C1Cc2cc(C#N)ccc2N(Cc2cncn2C)C1)S(=O)(=O)c1ccccn1 (stereo not given) | 94% | 62% | – | 450 nM | 2800 nM
39 | Cn1cncc1CN1CC(N(CCCCN2C(=O)c3ccccc3C2=O)S(=O)(=O)c2ccccn2)Cc2cc(C#N)ccc21 (stereo not given) | 92% | 63% | – | 820 nM | 3600 nM
40 | Cn1cnc(S(=O)(=O)N(CC(=O)OC(C)(C)C)C2Cc3cc(C#N)ccc3N(Cc3cncn3Cc3ccccc3)C2)c1 (stereo not given) | – | 45% | 22% | 150 nM | 140 nM
41 | Cn1cncc1CN1CC(N(Cc2cccc(-n3cccn3)c2)S(=O)(=O)c2ccccn2)Cc2cc(C#N)ccc21 (stereo not given) | 90% | 52% | – | 850 nM | 850 nM
42 | Cc1nn(-c2ccccc2)nc1CN(C1Cc2cc(C#N)ccc2N(Cc2cncn2C)C1)S(=O)(=O)c1ccccn1 (stereo not given) | 97% | 66% | – | 140 nM | 600 nM
